Experimental data pooled from the literature.
Protocols differ between the studies behind these lines.
Observed: cell growth or viability

SMILES | cell line | technique | time | IC50
O=C(O)/C=C/c1ccc(C(c2c[nH]c3ccccc23)c2c[nH]c3ccccc23)s1 | KG-1 | – | 48 h | > 20 µM
CCn1c2ccccc2c2cc(C3CC(c4cc5c(ccc6ccccc65)oc4=O)=NN3C(N)=O)ccc21 (stereo not drawn) | NRK-52E | MTT | 24 h | 59.1 µM
COc1cc2c(Oc3ccc(NC(=O)C4(C(=O)Nc5ccc(F)cc5)CC4)cc3F)ccnc2cc1OCCCN1CCOCC1 | Rh18 | – | 72 h | 0.31 µM
CC1=C(O)C(=O)C=C2C1=CC=C1[C@@]2(C)CC[C@@]2(C)[C@@H]3C[C@](C)(C(=O)OCCCCCCCCO)CC[C@]3(C)CC[C@]12C | Bel-7402 | MTT | 48 h | 1.16 µM
Cn1cc(C(c2cccc(/C=C/C(=O)O)c2)c2cn(C)c3ccccc23)c2ccccc21 | KG-1 | – | 48 h | > 20 µM
CCn1c2ccccc2c2cc(C3CC(c4cc5ccccc5oc4=O)=NN3c3cccc(Cl)c3)ccc21 (stereo not drawn) | NRK-52E | MTT | 24 h | 41 µM
COc1cc(N2CCC(N3CCN(C)CC3)CC2)ccc1Nc1ncc(Cl)c(Nc2ccccc2S(=O)(=O)C(C)C)n1 | Rh18 | – | 72 h | 0.27 µM
COCCCOC(=O)[C@]1(C)CC[C@]2(C)CC[C@]3(C)C4=CC=C5C(=CC(=O)C(O)=C5C)[C@]4(C)CC[C@@]3(C)[C@@H]2C1 | Bel-7402 | MTT | 48 h | 0.81 µM
CC(C)[C@H](N)C(=O)N1CCC[C@H]1B(O)O | KG-1 | ATP luminescence | 48 h | 0.12 µM
CC1=C(O)C(=O)C=C2C1=CC=C1[C@@]2(C)CC[C@@]2(C)[C@@H]3C[C@](C)(C(=O)OCCCn4ccc5ccccc54)CC[C@]3(C)CC[C@]12C | Bel-7402 | MTT | 48 h | 5.42 µM
Cc1ccc2[nH]cc(C(c3ccc(/C=C/C(=O)O)s3)c3c[nH]c4ccc(C)cc34)c2c1 | KG-1 | – | 48 h | > 5 µM
CCn1c2ccccc2c2cc(C3CC(c4cc5ccccc5oc4=O)=NN3C(C)=O)ccc21 (stereo not drawn) | NRK-52E | MTT | 24 h | 116 µM
CC(=O)OCCOC(=O)[C@]1(C)CC[C@]2(C)CC[C@]3(C)C4=CC=C5C(=CC(=O)C(O)=C5C)[C@]4(C)CC[C@@]3(C)[C@@H]2C1 | Bel-7402 | MTT | 48 h | 0.59 µM
CCn1c2ccccc2c2cc(/C=C/C(=O)c3cc4cccc(OC)c4oc3=O)ccc21 | NRK-52E | MTT | 24 h | 115 µM
CC1=C(O)C(=O)C=C2C1=CC=C1[C@@]2(C)CC[C@@]2(C)[C@@H]3C[C@](C)(C(=O)OCCCO)CC[C@]3(C)CC[C@]12C | Bel-7402 | MTT | 48 h | 0.58 µM
CCn1c2ccccc2c2cc(C3CC(c4cc5cccc(OC)c5oc4=O)=NN3c3ccccc3)ccc21 (stereo not drawn) | NRK-52E | MTT | 24 h | 70.4 µM
CC(C)n1cc(C(c2ccc(/C=C/C(=O)O)s2)c2cn(C(C)C)c3ccccc23)c2ccccc21 | KG-1 | – | 48 h | > 5 µM
CC1=C(O)C(=O)C=C2C1=CC=C1[C@@]2(C)CC[C@@]2(C)[C@@H]3C[C@](C)(C(=O)OCCCCCO)CC[C@]3(C)CC[C@]12C | Bel-7402 | MTT | 48 h | 0.59 µM
O=C(O)/C=C/c1cccc(C(c2c[nH]c3ccccc23)c2c[nH]c3ccccc23)c1 | KG-1 | – | 48 h | > 20 µM
CC1=C(O)C(=O)C=C2C1=CC=C1[C@@]2(C)CC[C@@]2(C)[C@@H]3C[C@](C)(C(=O)OCCCN4C(=O)C5C=CC=CC5C4=O)CC[C@]3(C)CC[C@]12C (stereo partly drawn) | Bel-7402 | MTT | 48 h | 0.83 µM
Cc1cccc2c(C(c3ccc(/C=C/C(=O)O)s3)c3c[nH]c4c(C)cccc34)c[nH]c12 | KG-1 | – | 48 h | > 5 µM
CCn1c2ccccc2c2cc(C3CC(c4cc5cccc(OC)c5oc4=O)=NN3C(C)=O)ccc21 (stereo not drawn) | NRK-52E | MTT | 24 h | 97.9 µM
CC(=O)O[C@H]1C(=O)[C@@]2(C)[C@H]([C@H](OC(=O)c3ccccc3)[C@]3(O)C[C@H](OC(=O)[C@H](O)[C@@H](NC(=O)c4ccccc4)c4ccccc4)C(C)=C1C3(C)C)[C@]1(OC(C)=O)CO[C@@H]1C[C@@H]2O | CT26 | – | – | 2 mg/L
CC(C)C[C@H](NC(=O)[C@H](Cc1ccccc1)NC(=O)c1cnccn1)B(O)O | KG-1 | ATP luminescence | – | 0.0048 µM
Cc1cc(Nc2ncc(Cl)c(Nc3ccccc3S(=O)(=O)C(C)C)n2)c(OC(C)C)cc1C1CCNCC1 | Rh18 | – | 72 h | 2.34 µM
Cc1ccc2c(c1)c(C(c1ccc(/C=C/C(=O)O)s1)c1cn(C(C)C)c3ccc(C)cc13)cn2C(C)C | KG-1 | – | 48 h | > 5 µM
CCn1c2ccccc2c2cc(C3CC(c4cc5c(ccc6ccccc65)oc4=O)=NN3c3ccccc3)ccc21 (stereo not drawn) | NRK-52E | MTT | 24 h | 122 µM
COc1cc(Nc2nccc(-c3cnn4nc(OC)ccc34)n2)cc(C(F)(F)F)c1 | KG-1 | ATP luminescence | – | 0.86 µM
COc1cc(-c2ncn(/C=C\C(=O)OC(C)C)n2)cc(C(F)(F)F)c1 | KG-1 | – | 72 h | 0.165 µM
CCn1c2ccccc2c2cc(C3CC(c4cc5ccccc5oc4=O)=NN3c3ccccc3)ccc21 (stereo not drawn) | NRK-52E | MTT | 24 h | 103 µM
